Measurements: PubChem BioAssay
Unmarked numbers belong to inactive results. Results filed as inconclusive are left out. The source made the active and inactive calls.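 How the source made its calls, unless noted: active means viability increase at or above a cutoff of the median across tested compounds plus 3 SD (cut at about 8.5% in these data, passing the limit was not always enough); inconclusive means some gains above the cutoff, reason not given; inactive means the rest.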

What was measured:
[1] = S. cerevisiae growth inhibition in permissive medium (OD615), pilot counter-assay for S. cerevisiae lifespan shortening project, permissive growth control (AID 705;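 active means growth inhibition above 25% in both replicates, a cutoff set 3 SD above the mean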); settings: OD615, 24 h, at 10 µM, active compounds read high
Procedure, shortened: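 Material: engineered DeaD yeast; Compound: one dose 10 µM, DMSO 0.25% final; Detection: absorbance (optical density) at 615 nm; Buffer or medium: permissive raffinose/galactose medium; Timing: 24 h exposure, 30 °C.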

[2] = S. cerevisiae growth inhibition in restrictive medium, OD615, pilot screen, restrictive growth control, yeast lifespan reduction project (AID 706;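 active means growth inhibition above a set limit, 3 SD over mean compound inhibition, in both replicates, cut at about 43% in these data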;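 further: modified DeaD lifespan yeast strain shifted to restrictive glucose medium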); settings: OD615, 48 h, at 10 µM, active compounds read high
Procedure, shortened: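 Buffer or medium: restrictive glucose medium (CSMM-D); test system: modified S. cerevisiae; doses: single dose of 10 µM compound final, 0.25% DMSO; schedule: 48 h compound exposure at 30 °C; detection: absorbance (optical density) measured at 615 nm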

[3] = doxorubicin toxicity protection in MRP-1 cells – H69AR cells, CellTiter-Glo, duplicate, MRP-1 activator project, pilot screen (AID 807); settings: H69AR viability with doxorubicin, CellTiter-Glo luminescence; at 10 µM; active compounds read high;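 further: compound pretreatment 18-22 h then 72 h combined with doxorubicin; 0% = doxorubicin alone and 100% = vehicle without doxorubicin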
[4] = viability of HCT116 without oncogenic beta-catenin – human colon tumor cells, pilot screen (AID 823;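 active means cell viability at or below a set limit in both duplicate runs, the limit being the all-compound median minus 4 SD, cut at about 23% in these data, passing the limit was not always enough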;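 further: 0% = wells killed by 20 µM Hyamine and 100% = untreated DMSO cell wells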); settings: HCT116 beta-catenin knockout viability, CellTiter-Glo, 60 h; at 10 µM; active compounds read low
[5] = viability of PTEN-null HCT116 cells – cell-based, HCT116 clonal line, CellTiter-Glo, pilot screen (AID 824;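 active means viability at or below 27.92% in each of two runs, the all-compound median minus 4 SD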;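 further: 0% = 20 µM Hyamine control and 100% = vehicle cell control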); settings: HCT116 PTEN-deleted viability, 60 h, at 10 µM, active compounds read low
[6] = RAM pathway blockade in budding yeast – dse1pr::URA3 reporter, 5-FOA selection, pilot screen (AID 869;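 active means inhibition over a set limit, the all-compound mean plus 3 SD, in both replicate runs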;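 further: 0% = DMSO wells with no growth and 100% = 10 µM 1-NA-PP1 with full growth; RAM network block rescues cells from 5-FOA so hits raise OD615 growth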); settings: S. cerevisiae dse1pr::URA3 5-FOA growth, OD615, 2 d; at 10 µM; active compounds read high; strain carries analog-sensitive mutant Cbk1 kinase
[7] = RAM signaling pathway blockade in yeast – S. cerevisiae, Pdr1DBD-CYC8 efflux-inhibited sensitized strain, primary screen (AID 1298;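 active means RAM network inhibition above 8.4% in each of two replicates, 3 SD over the compound average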;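 further: 0% = DMSO untreated cells without growth and 100% = 10 µM 1-NA-PP1 full growth; higher means more yeast growth rescued from 5-FOA killing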); settings: S. cerevisiae cbk1-as DSE1-URA3 strain, 5-FOA growth OD615, 2 d; at 50 µM; active compounds read high

SMILES | growth inhibition [1] [%] | growth inhibition [2] | viability increase [3] [%] | viability [4] | viability [5] | inhibition [6] [%] | RAM network inhibition [7] [%]
CC(C)OC(=O)C1C2C=CC3(CN(C(C)c4ccc(Br)cc4)C(=O)C13)O2 (configuration not stated) | -19.3 | -19.3% | -2.07 | 96.8% | 94.1% | 0.395 | 6.84
CNC(=O)c1c[nH]n2c(=O)c(Cc3ccccc3F)c(C)nc12 | -2.95 | -3.94% | -0.89 | 87.7% | 91.6% | 1.17 | 3.18
COC(=O)c1c(-c2cccc(OC)c2)csc1N | -8.46 | 1.4% | -4.63 | 103% | 100% | 1.37 | 0.9
CCCCNC(=O)Nc1cc(C(=O)OC)ccc1C | -6.38 | -14.2% | 0.11 | 85.2% | 91.4% | 1.55 | 7.5
CS(=O)(=O)N1Cc2ccccc2CC1C(=O)Nc1ccccc1C(N)=O (configuration not stated) | -2.29 | -1.52% | -1.04 | 108% | 97% | 3.26 | 7.36
CC(C)Cn1c(CN2C(=O)c3ccccc3C2=O)nc2ccccc2c1=O | -8.43 | -9.18% | -0.19 | 98.4% | 93.4% | 3.54 | 5.36
CC1=CC(C)(C)Nc2ccc(OC(=O)c3ccco3)cc21 | 1.4 | -5.68% | -7.71 | 0.49% (active) | 0.6% (active) | 0.475 | 0.98
CC(=O)Nc1nnc(C)s1 | -17 | -8.07% | -2.11 | 103% | 93.3% | 1.29 | 1.53
CCCCn1c(C(C)NC(=O)COC)nc2ccccc21 (configuration not stated) | -3.38 | 1.68% | -0.01 | 91.4% | 101% | 1.94 | 0.2
CC1CCCC(C)N1c1nnc(N)s1 (configuration not stated) | 0.52 | 30.8% | -1.42 | 104% | 102% | 0.385 | 0.17
CC1CCN(CCCNC(=O)c2cc3c(=O)n(C)c4ccccc4c3n2C)CC1 | 0.225 | -4.35% | -5.04 | 43.1% | 50% | -0.26 | 1.43
COc1ccc(C(=O)Nc2cc3c(cc2C#N)OCO3)cc1S(=O)(=O)N1CCN(C)CC1 | -18.3 | -21.2% | 1.53 | 100% | 101% | 0.975 | 5.27
O=C1CC(N2CCN(C/C=C/c3ccccc3)CC2)C(=O)N1CCc1ccccc1 (configuration not stated) | -12.7 | -9.45% | -0.11 | 72.8% | 77.6% | 1.02 | 7.71
COc1ccc(C(=O)NCC23C=CC(O2)C2C(=O)N(Cc4ccccc4)C(=O)C23)cc1 (configuration not stated) | -5.3 | 13.4% | -0.77 | 85.1% | 88.8% | 2.19 | 3.67
COC(=O)CN(c1ccccc1)S(=O)(=O)c1ccccc1 | -15.8 | -2.47% | -0.03 | 101% | 99.8% | 1.01 | 0.88
O=C(Cn1c(=O)sc2ccccc21)Nc1ccccc1C(=O)O | -3.71 | 0.435% | 1.36 | 102% | 96.7% | 3.53 | 2.02
CCc1nnc(NC(=O)C2CCCCC2)s1 | 5.8 | 14.7% | 1.12 | 109% | 106% | 0.455 | 1.04
Cc1ccc2oc3c(c(=O)c2c1)C(c1cccs1)N(CCCN(C)C)C3=O (configuration not stated) | 2.01 | 4.98% | -2.74 | 97.2% | 97.8% | 1.28 | -1.13

SMILES | growth inhibition [1] [%] | growth inhibition [2] | viability increase [3] [%] | viability [4] | viability [5] | inhibition [6] [%] | RAM network inhibition [7] [%]
COc1ccccc1NC(=O)Cn1cnc2c(oc3ccccc32)c1=O | -11.8 | -11.6% | -1.93 | 107% | 100% | 1.6 | -1.27
Cc1ccc(C2CC(c3ccc(F)cc3)Nc3nc(N)nn32)cc1 (configuration not stated) | -3.28 | 5.93% | -3.44 | 99.8% | 86.7% | 0.25 | 2.86
Cc1onc(-c2ccccc2Cl)c1C(=O)OCN1C(=O)c2ccccc2C1=O | -16.8 | -12.5% | -2.89 | 90% | 99% | 0.93 | 5.34
Cc1c(C(=O)N2CCCCC2)sc(N)c1C#N | 4.06 | 4.32% | -0.95 | 96% | 95.2% | -0.355 | 1.18
CCOC(=O)c1c(CC(C)C)csc1NC=O | -4.46 | -33.1% | -1.84 | 81.8% | 80.1% | 1.18 | 0.88
CCCNc1nc2c(c(=O)[nH]c(=O)n2C)n1Cc1ccc(F)cc1 | -1.32 | -1.12% | -2 | 104% | 92.9% | 0.945 | 0.57
COC(=O)C1=C(C)Nc2ccc(C)cc2S1 | 14.1 | 29.2% | -2.27 | 98.8% | 100% | 1.25 | 3.11
O=C(Nc1ccc(N2CCCCC2)cc1)c1cncc(Br)c1 | 5.98 | 15.3% | -4.57 | 100% | 96.8% | 1.98 | 5.26
CC(C)NS(=O)(=O)c1ccc(NC(=O)c2cccnc2)cc1 | -12.7 | -17.3% | -0.51 | 112% | 97.1% | 1.95 | 1.31
CCOC(=O)c1sc(NC(C)=O)cc1C | -1.26 | 4.88% | 0.69 | 115% | 96% | 0.47 | 1.02
O=C(c1cnn2ccccc12)N(Cc1ccco1)C1CCCC1 | -12 | -4.11% | -3.08 | 70% | 69.8% | 2.74 | 1.62
COCCCN(C(=O)Nc1ccc(C)c(C)c1)C(C)c1ccccn1 (configuration not stated) | 2.01 | 11.8% | -1.65 | 102% | 89.8% | 2.15 | 5.96
CC(C)=C1C2C=CC1C(C(=O)Nc1cc(C)ccc1C)C2C(=O)O (configuration not stated) | -14.6 | -12.2% | -4.28 | 87.4% | 85.8% | 1.78 | 6.92
CCCN(CCC)S(=O)(=O)c1ccc(C(=O)NCc2ccc3c(c2)OCO3)cc1 | -12.9 | -18.8% | -3.62 | 94.5% | 80.3% | 2.21 | 4.05
CCOC(=O)Cn1c(CN2CCOCC2)nc2c1c(=O)n(C)c(=O)n2C | -1.92 | -5.31% | 1.26 | 107% | 103% | 1.72 | 2.19
CC1Cc2ccccc2N1C(=O)c1ccc2snnc2c1 (configuration not stated) | -1.7 | -9.59% | -3.96 | 95% | 96.8% | 0.79 | 6.74
C=CCSc1nnc2nc3c(nn12)c1cc(C)ccc1n3CC=C | 10.7 | 51.1% (active) | -3.51 | 88% | 82.6% | 1.21 | 3.23
Cc1nc(S(=O)(=O)c2ccc(Cl)cc2)c(NCc2ccccc2)o1 | -6.92 | -2.45% | -0.96 | 94.5% | 95.5% | 2.39 | 4.59
